Assay outcomes as filed in PubChem BioAssay.
TMEM16A inh = blocks the mouse calcium-activated chloride channel TMEM16A; Q8BHY3; hit rate 1.2% among 310,000; AID 588511; normalized B-score (activity score, 25-100; higher = stronger inhibition) at 10 µM; HEK293 TMEM16A/YFP iodide influx fluorescence, ionomycin;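 active = ratio plate-corrected score three or more library SD toward inhibition, starting fluorescence score within five deviations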;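 note: score derived from kinetic fluorescence span divided by baseline fluorescence per well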
ANO1 activ = activates or potentiates the mouse TMEM16A chloride channel | B-score at 10 µM | hit rate 0.3% among 340,000 | Q8BHY3 | HEK293 TMEM16A/YFP-H148Q/I152L, iodide quench fluorescence; active compounds read low;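 active = fluorescence-ratio B-score plate-corrected deviation score at least 3 library SD below zero, with starting fluorescence score within 5 deviations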;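 note: channel opened by trigger with iodide after compound preincubation; score built on the fluorescence ratio of max minus min over baseline; more negative score means more quench and so TMEM16A activation or potentiation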
CHT block = inhibitors of human choline transporter CHT. CHT-expressing cells, membrane potential dye, choline response; active compounds read low. hit rate 0.86% among 310,000. AID 488975. Q9GZV3. B-score at 10 µM;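 active = B-score over 3 SD under the library average, and starting fluorescence ratio not unusually high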;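 note: choline stimulus applied at its EC90 after an EC20 pre-addition; B-score computed on integrated fluorescence ratio after choline addition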
Target sequence (Q9GZV3 whole entry, looked up): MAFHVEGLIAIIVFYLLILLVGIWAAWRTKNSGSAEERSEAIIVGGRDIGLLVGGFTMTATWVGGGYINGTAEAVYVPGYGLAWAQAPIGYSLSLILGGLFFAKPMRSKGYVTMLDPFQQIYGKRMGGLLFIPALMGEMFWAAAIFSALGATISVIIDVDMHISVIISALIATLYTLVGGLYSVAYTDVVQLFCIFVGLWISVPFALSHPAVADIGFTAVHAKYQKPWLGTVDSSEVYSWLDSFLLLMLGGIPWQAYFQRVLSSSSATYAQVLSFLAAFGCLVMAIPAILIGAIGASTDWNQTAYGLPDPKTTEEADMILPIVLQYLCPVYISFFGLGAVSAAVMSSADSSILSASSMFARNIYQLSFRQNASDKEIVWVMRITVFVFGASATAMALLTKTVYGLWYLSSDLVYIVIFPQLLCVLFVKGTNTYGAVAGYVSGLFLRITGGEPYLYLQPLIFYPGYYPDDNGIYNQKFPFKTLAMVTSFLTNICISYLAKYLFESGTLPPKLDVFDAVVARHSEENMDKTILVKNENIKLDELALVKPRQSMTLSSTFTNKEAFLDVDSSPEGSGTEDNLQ
IMP-1 inh-1 = inhibitors of Pseudomonas aeruginosa IMP-1 metallo-beta-lactamase. purified IMP-1, nitrocefin hydrolysis, epi-absorbance fluorescence. inhibition, % at 5.6 µM. hit rate 0.45% among 290,000. AID 1556;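 active = inhibition above the mean plus 3 SD of all compounds in the same screening run, cut at about 4.5% in these data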
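system = purified recombinant IMP-1 beta-lactamase | amount = 0.2 nM IMP-1, as dispensed | medium = HEPES buffer pH 7.1 with ZnSO4 and Brij 35 | times = 25 °C, 15 min preincubation, 25 min reaction | detection = plate fluorescence quenching by hydrolysis product, ex 480/em 530 nm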
VIM-2 inh = inhibitors of Pseudomonas aeruginosa VIM-2 metallo-beta-lactamase. inhibition, % at 5.6 µM. hit rate 0.89% among 290,000. purified VIM-2, nitrocefin hydrolysis, epi-absorbance fluorescence;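 active = inhibition above the mean of all tested compounds plus 3 SD, cutoff set per screening run, cut at about 7.5% in these data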;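 note: red hydrolysis product quenches plate fluorescence so inhibitors raise well fluorescence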
CHT allo act = human CHT allosteric activation | B-score at 10 µM | hit rate 0.49% among 310,000 | Q9GZV3 | CHT-expressing cells, membrane potential dye, choline EC20; active compounds read high; LV-AA mutant CHT in HEK293 cells;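 active = initial fluorescence not abnormally high and integrated response B-score, plate-corrected, over 3 SD above library mean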
IMP-1 inh-2 = blocks IMP-1 metallo-beta-lactamase in VIM-2 selectivity screen. shares compounds with VIM-2 inh. purified IMP-1, nitrocefin hydrolysis, epi-absorbance fluorescence. inhibition, % at 5.6 µM. 1,300 tested, under 10 active; call rule not given here
VIM-2 FRET inh = VIM-2 FRET inhibition, artifact counter-screen. shares compounds with VIM-2 inh. purified VIM-2, CCF2 FRET substrate hydrolysis. inhibition, % at 5.6 µM. hit rate 23% among 1,300. AID 1857;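 active = inhibition above the mean of all tested compounds plus 3 SD, cut at about 19% in these data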
TEM-1 counter = TEM-1 inhibition, counter-screen for VIM-2 inhibitors. shares compounds with VIM-2 inh. Purified TEM-1, nitrocefin hydrolysis, epi-absorbance fluorescence. inhibition, % at 5.6 µM. hit rate 3% among 1,300. AID 1866;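 active = inhibition above that campaign's mean inhibition plus 3 SD, cut at about 0.46% in these data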
VIM-2 inh conf = confirmation of P. aeruginosa VIM-2 metallo-beta-lactamase inhibitors; shares compounds with VIM-2 inh; purified VIM-2, nitrocefin hydrolysis, epi-absorbance; inhibition, % at 5.6 µM; hit rate 96% among 1,300; AID 2187;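 active = inhibition of the VIM-2 beta-lactamase enzyme above about 11% from the earlier first-round screen, limit read from the data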
Numbers stand for hits; n = inactive; x = no result given. Most compounds without a hit are left out; they make up all but 3.4% or so of the library.

SMILES | TMEM16A inh | ANO1 activ | CHT block | IMP-1 inh-1 | VIM-2 inh | CHT allo act | IMP-1 inh-2 | VIM-2 FRET inh | TEM-1 counter | VIM-2 inh conf
COc1ccc(S(=O)(=O)Nc2c(C)n(C)n(-c3ccccc3)c2=O)cc1C(=O)O | n | n | n | n | n | n | x | x | x | x
Cc1c(C(=O)N2CCN(S(=O)(=O)c3ccccc3)CC2)oc2ccc(Br)cc12 | x | n | x | x | x | x | x | x | x | x
COc1cc(OC)cc(C(=O)NCC(=O)Nc2ccc(OC)c(Cl)c2)c1 | n | x | n | n | n | n | x | x | x | x
CCCCCCn1c(-c2cccs2)n[nH]c1=S | n | n | n | n | 71.8 | n | n | 82.8 | n | 76.0
CCN1CCN(C(=O)c2cc3c(=O)n(C)c4ccccc4c3n2C)CC1 | n | n | n | n | 17.4 | n | n | n | n | 22.3
Cc1cccn2c(=O)c3cc(C(=O)NC4CCCC4)sc3nc12 | n | n | n | n | 16.6 | n | n | n | n | 15.3
O=C(NCc1ccc(Cl)cc1)c1ccc(S(=O)(=O)N2CCCCC2)cc1 | x | n | x | x | x | x | x | x | x | x
CCN(C(=O)COC(=O)c1oc2ccccc2c1C)c1c(N)n(Cc2ccccc2)c(=O)[nH]c1=O | x | n | x | x | x | x | x | x | x | x
CCN(CC(=O)Nc1ccccc1OC)C(=O)c1ccc(NS(=O)(=O)c2ccc(C(C)=O)cc2)cc1 | n | n | n | n | n | n | x | x | x | x
CCn1c(SCC(=O)N2CCOCC2)nc2sc3c(c2c1=O)CCCC3 | n | n | n | n | n | n | x | x | x | x
O=C(C(=Cc1ccccc1)CN1CCCCC1)c1ccccc1 | x | n | x | x | x | x | x | x | x | x
COC(=O)COc1cccc(-n2cnnn2)c1 | n | n | n | n | n | n | x | x | x | x
COc1cc(C2CC(=O)c3cnc(NC(=O)c4ccco4)nc3C2)cc(OC)c1OC (stereo unspecified) | n | n | n | n | n | n | x | x | x | x
COc1ccc(C(=O)Nc2ccccc2N2CCCC2)cc1S(=O)(=O)N1CCOCC1 | n | n | n | x | x | n | x | x | x | x
O=C(CSc1nnc(COc2ccc(Cl)cc2)o1)NC1CC2CCC1C2 (stereo unspecified) | n | n | n | n | n | n | x | x | x | x
COc1ccc(CN2C[C@H](Cc3ccccc3)[C@@H](CC(=O)Nc3ccccc3)C2=O)cc1 | n | n | n | n | n | n | x | x | x | x
Cc1c(OCC(=O)NC2CC(C)(C)NC(C)(C)C2)ccc2c3c(c(=O)oc12)CCC3 | n | n | n | n | 32.3 | n | n | n | n | 44.2
CCc1nc(N2CCN(C(=O)c3ccco3)CC2)c2oc3ccccc3c2n1 | n | n | n | n | 33 | n | n | n | n | 41
Cc1cc(OCC(=O)Nc2cccnc2)c2c(C)cc(=O)oc2c1 | n | n | n | n | 20.5 | n | n | n | n | 33.2
O=C(O)Cn1cccc1C(=O)c1ccccc1 | n | n | n | n | 33.0 | n | n | 48.9 | n | 30.4
CC(=O)N1CCN(c2ccc(Nc3ncnc4c3oc3ccccc34)cc2)CC1 | n | n | n | n | 69 | n | n | n | n | 82
CC1(C)CC(=O)C=C(c2cccc(Cl)c2O)C1 | x | n | x | x | x | x | x | x | x | x
O=C1OC(c2ccccc2)=N/C1=C\C=C\c1ccccc1[N+](=O)[O-] | n | n | n | n | 16 | n | n | 30 | n | 9.9
O=C(CN1C(=O)NC2(CCCc3ccccc32)C1=O)N1CCCCC1 (stereo unspecified) | n | n | n | x | x | n | x | x | x | x
CCOc1cc(/C=N/NC(=O)CN2CCOCC2)ccc1OCc1ccccc1 | n | n | n | n | n | n | x | x | x | x
SMILES | TMEM16A inh | ANO1 activ | CHT block | IMP-1 inh-1 | VIM-2 inh | CHT allo act | IMP-1 inh-2 | VIM-2 FRET inh | TEM-1 counter | VIM-2 inh conf
O=[N+]([O-])c1cc(CN2CCCC2)c2cccnc2c1O | n | n | n | n | 38 | n | n | n | n | 44
COc1cc(/C=N/N(C)C2=NS(=O)(=O)c3ccccc32)cc(OC)c1OC | n | n | n | n | 32.1 | n | n | n | n | 34.7
CCC1CCCCN1C(=O)c1cc2c(=O)n3cccc(C)c3nc2s1 (stereo unspecified) | n | n | n | n | 15.3 | n | n | n | n | 20.8
CCCCN(CC)CCNC(=O)c1cc2c(=O)n(CC)c3ccccc3c2s1 | n | n | n | n | 14 | n | n | n | n | 19
COc1ccc(Cl)c2c1[nH]c1nc(SCc3ccccn3)nnc12 | n | n | n | n | 13 | n | n | n | n | 21
Cc1cccn2c(=O)c3cc(C(=O)NCCCOC(C)C)sc3nc12 | n | n | n | n | 18.1 | n | n | n | n | 26.4
c1ccc2c(c1)oc1c(Nc3ccc(CN4CCOCC4)cc3)ncnc12 | n | n | n | n | 15 | n | n | n | n | 25
CCOc1ccc(C(=O)NCC(C)C)cc1 | n | n | n | n | n | n | x | x | x | x
CN(Cc1ccccc1)CC1C2CCC(C2)C1O (stereo unspecified) | x | n | x | x | x | x | x | x | x | x
CCc1nnc(NC(=O)c2nn(-c3ccccc3)nc2C)s1 | n | n | n | n | n | n | x | x | x | x
COc1cc(CCNc2ccc3nnc(-c4ccccc4)n3n2)cc(OC)c1OC | n | n | n | n | 18.6 | n | n | n | n | 21.9
CCN(CC)CCNC(=O)c1cc2c(=O)n(C)c3ccccc3c2s1 | n | n | n | n | 18 | n | n | n | n | 26
CC1(C)CC(NC(=O)COc2cc3oc(=O)c4c(c3cc2Cl)CCC4)CC(C)(C)N1 | n | n | n | n | 33.9 | n | n | n | n | 41.2
COC(=O)c1sccc1N(C)S(C)(=O)=O | n | n | n | n | n | n | x | x | x | x
CCN1CCCC1CNC(=O)c1cc2cc(F)ccc2[nH]1 (stereo unspecified) | n | n | n | n | n | n | x | x | x | x
COc1ccc(C=O)c2[nH]c3c(Cl)ncnc3c12 | x | n | x | n | 16 | x | n | n | n | 24
C[C@H](CO)N1C[C@H](C)[C@@H](CN(C)C(=O)NC2CCCCC2)Oc2ccc(NC(=O)Nc3ccccc3)cc2C1=O | x | n | x | x | x | x | x | x | x | x
CCCN(CCC)C(=O)c1cc2c(=O)n3cccc(C)c3nc2s1 | n | n | n | n | 12.5 | n | n | n | n | 17.4
CCCc1cc(=O)oc2cc(C)cc(OC(C)C(=O)NCCCn3ccnc3)c12 (stereo unspecified) | n | n | n | n | 18 | n | n | n | n | 28
CN(CCO)c1ccc(-c2nn(C)c(=O)c3ccccc23)cc1[N+](=O)[O-] | n | n | n | n | 17.5 | n | n | n | n | 41.3
CCCN(CCC)CCCNC(=O)c1cc2c(=O)n(CC)c3ccccc3c2s1 | n | n | n | n | 14 | n | n | n | n | 21
